{"source": "ChEMBL document CHEMBL1914327", "about": "“Unichiral 2-(2'-pyrrolidinyl)-1,4-benzodioxanes: the 2R,2'S diastereomer of the N-methyl-7-hydroxy analogue is a potent α4β2- and α6β2-nicotinic acetylcholine receptor partial agonist” (J Med Chem, 2011)", "key": {"[1]": {"molecular_target": "T1, Neuronal acetylcholine receptor; alpha4/beta2 (Rattus norvegicus, UniProt P09483+P12390)", "T1 sequence (P09483 whole entry)": "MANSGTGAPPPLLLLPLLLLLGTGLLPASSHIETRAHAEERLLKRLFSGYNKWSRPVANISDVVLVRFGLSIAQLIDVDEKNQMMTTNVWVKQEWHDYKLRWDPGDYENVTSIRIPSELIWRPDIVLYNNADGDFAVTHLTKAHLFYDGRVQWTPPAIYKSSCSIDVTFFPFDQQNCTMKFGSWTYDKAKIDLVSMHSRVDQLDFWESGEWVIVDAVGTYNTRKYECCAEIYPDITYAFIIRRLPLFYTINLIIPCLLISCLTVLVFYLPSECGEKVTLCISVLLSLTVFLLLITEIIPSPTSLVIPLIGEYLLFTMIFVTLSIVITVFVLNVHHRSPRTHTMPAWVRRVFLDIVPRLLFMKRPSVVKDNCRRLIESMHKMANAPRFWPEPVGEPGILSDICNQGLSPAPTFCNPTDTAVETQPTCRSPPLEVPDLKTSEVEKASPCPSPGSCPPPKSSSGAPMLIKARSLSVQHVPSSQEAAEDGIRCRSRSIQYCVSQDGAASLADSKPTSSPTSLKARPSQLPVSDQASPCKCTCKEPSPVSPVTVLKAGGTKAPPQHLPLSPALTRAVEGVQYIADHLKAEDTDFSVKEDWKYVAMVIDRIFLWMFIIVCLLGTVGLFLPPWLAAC", "T1 sequence (P12390 whole entry)": "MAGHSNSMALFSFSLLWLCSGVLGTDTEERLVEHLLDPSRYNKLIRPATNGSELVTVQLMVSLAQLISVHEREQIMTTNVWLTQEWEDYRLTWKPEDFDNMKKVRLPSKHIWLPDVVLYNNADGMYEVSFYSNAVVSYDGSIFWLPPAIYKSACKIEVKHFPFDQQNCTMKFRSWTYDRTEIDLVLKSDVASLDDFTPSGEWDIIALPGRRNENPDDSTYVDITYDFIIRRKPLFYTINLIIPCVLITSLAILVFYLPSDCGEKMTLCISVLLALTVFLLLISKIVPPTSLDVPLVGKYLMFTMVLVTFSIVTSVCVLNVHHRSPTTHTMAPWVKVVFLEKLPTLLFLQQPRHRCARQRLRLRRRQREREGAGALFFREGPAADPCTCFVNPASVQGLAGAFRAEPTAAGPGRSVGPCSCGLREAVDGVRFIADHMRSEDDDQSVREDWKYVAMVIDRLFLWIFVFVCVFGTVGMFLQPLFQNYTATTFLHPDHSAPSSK", "assay": "Displacement of [3H]epibatidine from alpha4beta2 nAChR in Sprague-Dawley rat cerebral cortex by beta counting", "type": "tissue-based", "in_short": "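Sprague-Dawley rat cortical membranes in Tris buffer pH 7 with protease inhibitors. Membranes first blocked with 1 μM α-bungarotoxin. Compound (10 pM to 10 mM) preincubated 30 min at rt, then 0.1 nM [3H]epibatidine (final) added overnight at 4 °C. Nonspecific binding defined with 100 nM unlabeled epibatidine. Filtered and beta counted. Ki from three independent experiments fitted by LIGAND.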"}, "[2]": {"molecular_target": "Neuronal acetylcholine receptor subunit alpha-7 (Rattus norvegicus, UniProt Q05941)", "sequence (Q05941 whole entry)": "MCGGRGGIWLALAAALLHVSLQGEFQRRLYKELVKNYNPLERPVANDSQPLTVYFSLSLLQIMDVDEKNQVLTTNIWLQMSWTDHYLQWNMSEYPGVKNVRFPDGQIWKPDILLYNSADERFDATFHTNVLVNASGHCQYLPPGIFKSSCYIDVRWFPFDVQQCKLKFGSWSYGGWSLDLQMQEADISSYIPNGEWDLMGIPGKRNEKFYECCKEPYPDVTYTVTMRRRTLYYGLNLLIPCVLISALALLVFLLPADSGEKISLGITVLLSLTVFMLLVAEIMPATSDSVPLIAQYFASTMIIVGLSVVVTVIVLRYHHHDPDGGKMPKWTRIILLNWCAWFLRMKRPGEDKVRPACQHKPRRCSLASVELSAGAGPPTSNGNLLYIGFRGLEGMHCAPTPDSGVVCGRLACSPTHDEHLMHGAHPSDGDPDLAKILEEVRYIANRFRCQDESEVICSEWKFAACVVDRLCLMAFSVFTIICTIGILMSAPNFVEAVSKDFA", "assay": "Displacement of [125I]alpha-bungarotoxin from alpha7 nAChR in Sprague-Dawley rat cerebral cortex […]", "type": "tissue-based"}, "[3]": {"molecular_target": "T2, Neuronal acetylcholine receptor; alpha4/beta2 (Rattus norvegicus) (UniProt P09483+P12390)", "assay": "Agonist activity at rat alpha4beta2 nAChR assessed as [3H]dopamine release from rat striatum by beta counting relative to 10 uM nicotine", "type": "functional", "in_short": "(§1)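 Rat striatal slices (150 μm) were preloaded for 30 min with 100 nM [3H]DA in Krebs buffer containing 10 μM pargyline, then washed with pargyline plus 0.5 μM nomifensine. Slices were exposed to agonist for 5 min at 37 °C. […] EC50/Emax came from nonlinear regression; six replicates, ≥3 experiments.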"}, "[4]": {"molecular_target": "T1, Neuronal acetylcholine receptor; alpha4/beta2", "assay": "Agonist activity at rat alpha4beta2 nAChR assessed as [3H]dopamine release by beta counting", "type": "functional", "in_short": "as §1"}, "[5]": {"molecular_target": "T3, Neuronal acetylcholine receptor subunit alpha-6/beta-3 (Rattus norvegicus) (UniProt P12391+P43143)", "assay": "Agonist activity at rat alpha6beta2 nAChR assessed as [3H]dopamine release from rat striatum by beta counting relative to 10 uM nicotine", "type": "functional"}, "Rattus norvegicus": {"species_on_record": "Rattus norvegicus", "assay": "Selectivity ratio of Ki for alpha7 nAChR in Sprague-Dawley rat cerebral cortex to Ki for alpha4beta2 nAChR in Sprague-Dawley rat cerebral cortex", "type": "tissue-based", "in_short": "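Sprague-Dawley rat cortical membranes, with compound (10 pM–10 mM) preincubated 30 min at rt. α4β2 assay: membranes pretreated with 1 μM α-bungarotoxin, then 0.1 nM [3H]epibatidine overnight at 4 °C. α7 assay: 1 nM [125I]α-bungarotoxin overnight at rt. Ki values were from LIGAND fits of three experiments, and the ratio was taken from these Ki values.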"}, "[6]": {"molecular_target": "Neuronal acetylcholine receptor; alpha3/beta4 (Homo sapiens, UniProt P30926+P32297)", "sequence (P30926 whole entry)": "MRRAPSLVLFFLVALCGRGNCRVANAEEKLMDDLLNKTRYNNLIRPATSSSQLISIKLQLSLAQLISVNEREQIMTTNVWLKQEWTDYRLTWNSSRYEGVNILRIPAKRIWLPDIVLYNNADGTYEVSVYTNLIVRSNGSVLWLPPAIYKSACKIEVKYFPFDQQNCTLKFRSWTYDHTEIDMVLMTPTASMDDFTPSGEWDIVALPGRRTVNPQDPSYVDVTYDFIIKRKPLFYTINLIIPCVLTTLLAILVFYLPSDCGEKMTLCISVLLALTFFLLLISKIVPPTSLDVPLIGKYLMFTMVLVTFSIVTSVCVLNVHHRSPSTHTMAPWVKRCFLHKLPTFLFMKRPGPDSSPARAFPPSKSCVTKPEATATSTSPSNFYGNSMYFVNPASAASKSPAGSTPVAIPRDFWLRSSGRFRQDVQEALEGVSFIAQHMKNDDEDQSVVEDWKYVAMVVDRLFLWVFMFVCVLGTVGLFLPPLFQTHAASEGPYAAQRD", "sequence (P32297 whole entry)": "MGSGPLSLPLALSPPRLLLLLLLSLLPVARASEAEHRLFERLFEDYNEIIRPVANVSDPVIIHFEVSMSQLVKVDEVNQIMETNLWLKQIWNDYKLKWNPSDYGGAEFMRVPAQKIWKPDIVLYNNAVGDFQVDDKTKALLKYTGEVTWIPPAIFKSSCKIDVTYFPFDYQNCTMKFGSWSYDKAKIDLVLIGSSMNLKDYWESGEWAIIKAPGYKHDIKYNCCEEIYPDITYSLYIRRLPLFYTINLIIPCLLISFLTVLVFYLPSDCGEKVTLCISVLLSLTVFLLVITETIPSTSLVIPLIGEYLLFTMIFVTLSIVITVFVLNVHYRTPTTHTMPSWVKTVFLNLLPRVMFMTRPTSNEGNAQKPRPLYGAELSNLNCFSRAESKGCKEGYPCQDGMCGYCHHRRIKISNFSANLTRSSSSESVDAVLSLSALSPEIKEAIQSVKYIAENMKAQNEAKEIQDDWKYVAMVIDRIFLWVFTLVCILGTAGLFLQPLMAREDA", "assay": "Displacement of [3H]epibatidine from human alpha3beta4 nAChR expressed in human HEK293 cells by scintillation counting", "type": "cell-based", "in_short": "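Membranes from HEK293 cells transiently transfected with α3 and β4 cDNAs (harvested at 48 h). Compound was preincubated for 5 min, then 0.25 nM [3H]epibatidine was added overnight at 4 °C in Tris buffer (pH 7) with BSA and no Tween. Nonspecific binding used 100 nM epibatidine. Ki was fitted from three experiments in triplicate.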"}, "HEK293": {"tested_on": "HEK293", "assay": "Selectivity ratio of Ki for human alpha3beta4 nAChR expressed in human HEK293 cells to Ki for alpha4beta2 nAChR in rat cerebral cortex", "type": "cell-based"}, "[7]": {"molecular_target": "T1, Neuronal acetylcholine receptor; alpha4/beta2", "assay": "Partial agonist activity at Nicotinic acetylcholine alpha4beta2 receptor in rat striatum assessed as [3H]dopamine release by beta counting", "type": "functional, tissue-based", "in_short": "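Rat striatal slices (150 μm) were preloaded for 30 min with 100 nM [3H]DA in Krebs buffer containing 10 μM pargyline, then washed with pargyline plus 0.5 μM nomifensine. Slices were exposed to agonist for 5 min at 37 °C.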"}, "[8]": {"molecular_target": "T2, Neuronal acetylcholine receptor; alpha4/beta2 (Rattus norvegicus)", "assay": "Partial agonist activity at Nicotinic acetylcholine alpha4beta2 receptor in rat striatum assessed as [3H]dopamine release by beta counting relative to nicotine", "type": "functional, tissue-based", "in_short": "as §1"}, "[9]": {"molecular_target": "Neuronal acetylcholine receptor; alpha3/beta4 (Rattus norvegicus, UniProt P04757+P12392)", "sequence (P04757 whole entry)": "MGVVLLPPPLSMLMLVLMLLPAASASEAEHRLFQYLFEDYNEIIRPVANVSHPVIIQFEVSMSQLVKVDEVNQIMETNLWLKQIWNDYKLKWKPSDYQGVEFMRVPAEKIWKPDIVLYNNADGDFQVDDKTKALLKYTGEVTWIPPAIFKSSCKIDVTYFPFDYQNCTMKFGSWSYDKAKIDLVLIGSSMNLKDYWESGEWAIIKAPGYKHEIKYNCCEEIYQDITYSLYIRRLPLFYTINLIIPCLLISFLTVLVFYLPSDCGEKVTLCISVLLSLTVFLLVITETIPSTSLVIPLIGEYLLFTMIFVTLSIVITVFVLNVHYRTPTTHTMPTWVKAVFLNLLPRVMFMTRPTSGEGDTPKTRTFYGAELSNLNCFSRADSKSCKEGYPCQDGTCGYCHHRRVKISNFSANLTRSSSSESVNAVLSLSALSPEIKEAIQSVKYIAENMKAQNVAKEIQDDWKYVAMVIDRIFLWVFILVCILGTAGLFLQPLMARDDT", "sequence (P12392 whole entry)": "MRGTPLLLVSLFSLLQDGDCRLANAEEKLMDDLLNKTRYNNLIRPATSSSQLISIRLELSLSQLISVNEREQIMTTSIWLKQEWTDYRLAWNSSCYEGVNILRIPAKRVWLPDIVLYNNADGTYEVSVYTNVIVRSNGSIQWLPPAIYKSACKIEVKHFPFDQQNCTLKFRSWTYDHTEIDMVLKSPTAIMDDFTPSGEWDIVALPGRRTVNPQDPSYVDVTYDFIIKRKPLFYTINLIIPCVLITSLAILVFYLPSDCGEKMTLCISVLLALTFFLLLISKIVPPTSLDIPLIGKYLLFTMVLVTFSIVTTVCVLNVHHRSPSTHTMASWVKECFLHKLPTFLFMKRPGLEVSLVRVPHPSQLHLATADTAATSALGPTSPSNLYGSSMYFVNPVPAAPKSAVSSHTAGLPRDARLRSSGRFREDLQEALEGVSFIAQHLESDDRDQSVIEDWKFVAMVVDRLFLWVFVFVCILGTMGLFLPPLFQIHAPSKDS", "assay": "Partial agonist activity at rat alpha3beta4 nAChR assessed as [3H]noradrenaline release from rat […] by beta counting", "type": "functional"}, "[10]": {"molecular_target": "T3, Neuronal acetylcholine receptor subunit alpha-6/beta-3 (Rattus norvegicus)", "assay": "Partial agonist activity at alpha6beta2 nAChR in rat striatum assessed as decrease in [3H]dopamine release by beta counting in the presence of antagonist alphaconotoxin MII", "type": "functional, tissue-based"}}, "note": "pEC50, pKd, pKi: −log10 of the molar value. The source made the active and inactive calls. The calls are words filed in the database; no cut-off is given here.", "data": [{"smiles": "CN1CCC[C@H]1[C@@H]1COc2ccc(-c3ccccc3)cc2O1", "values": [{"measurement": "pKi", "setting": "[1]", "result": 4.46}, {"measurement": "pKi", "setting": "[2]", "result": 4.44}]}, {"smiles": "CN1CCC[C@@H]1[C@H]1COc2ccc(O)cc2O1", "values": [{"measurement": "pKi", "setting": "[1]", "result": 5.46}, {"measurement": "pKi", "setting": "[2]", "result": 5.35}]}, {"smiles": "Oc1ccc2c(c1)O[C@H]([C@H]1CCCN1)CO2", "values": [{"measurement": "pKi", "setting": "[1]", "result": 5.89}, {"measurement": "pKi", "setting": "[2]", "result": 5.52}]}, {"smiles": "Oc1ccc2c(c1)O[C@@H]([C@@H]1CCCN1)CO2", "values": [{"measurement": "pKi", "setting": "[1]", "result": 5.92}, {"measurement": "pKi", "setting": "[2]", "result": 4.28}]}, {"smiles": "CN1CCC[C@H]1[C@@H]1COc2ccc(CO)cc2O1", "values": [{"measurement": "pKi", "setting": "[1]", "result": 4.29}, {"measurement": "pKi", "setting": "[2]", "result": 4.22}]}, {"smiles": "Cc1ccc2c(c1)O[C@H]([C@@H]1CCCN1C)CO2", "values": [{"measurement": "pKi", "setting": "[1]", "result": 4.38}, {"measurement": "pKi", "setting": "[2]", "result": 3.90}]}, {"smiles": "CN1CCC[C@H]1[C@H]1COc2ccc(-c3ccccc3)cc2O1", "values": [{"measurement": "pKi", "setting": "[1]", "result": 5.51}, {"measurement": "pKi", "setting": "[2]", "result": 4.29}]}, {"smiles": "c1cnc2cc3c(cc2n1)[C@@H]1CNC[C@H]3C1", "note": "[VARENICLINE]", "values": [{"measurement": "Efficacy", "setting": "[3]", "result": 49, "unit": "%"}, {"measurement": "pEC50", "setting": "[4]", "result": 7.34}, {"measurement": "Efficacy", "setting": "[5]", "result": 49, "unit": "%"}]}, {"smiles": "CN1CCC[C@H]1[C@@H]1COc2ccc(Br)cc2O1", "values": [{"measurement": "pKi", "setting": "[1]", "result": 5.09}, {"measurement": "pKi", "setting": "[2]", "result": 4.66}]}, {"smiles": "COc1ccc2c(c1)O[C@@H]([C@@H]1CCCN1C)CO2", "values": [{"measurement": "pKi", "setting": "[1]", "result": 5.38}, {"measurement": "pKi", "setting": "[2]", "result": 4.59}]}, {"smiles": "CC(C)Oc1ccc2c(c1)O[C@@H]([C@@H]1CCCN1C)CO2", "values": [{"measurement": "pKi", "setting": "[1]", "result": 5.49}, {"measurement": "pKi", "setting": "[2]", "result": 4.37}]}, {"smiles": "COc1ccc2c(c1)O[C@H]([C@@H]1CCCN1C)CO2", "values": [{"measurement": "pKi", "setting": "[1]", "result": 4.77}, {"measurement": "pKi", "setting": "[2]", "result": 4.49}]}, {"smiles": "CN1CCC[C@H]1[C@H]1COc2ccc(O)cc2O1", "values": [{"measurement": "pKi", "setting": "[1]", "result": 6.38}, {"measurement": "pKi", "setting": "[2]", "result": 4.70}, {"measurement": "Ratio Ki", "setting": "Rattus norvegicus", "result": 47}]}, {"smiles": "Oc1ccc2c(c1)O[C@H]([C@@H]1CCCN1)CO2", "values": [{"measurement": "pKi", "setting": "[1]", "result": 5.05}, {"measurement": "pKi", "setting": "[2]", "result": 4.48}]}, {"smiles": "CC(=O)c1ccc2c(c1)O[C@H]([C@@H]1CCCN1C)CO2", "note": "(racemic)", "values": [{"measurement": "pKi", "setting": "[1]", "result": 4.01}, {"measurement": "pKi", "setting": "[2]", "result": 3.96}]}, {"smiles": "CC(C)Oc1ccc2c(c1)O[C@H]([C@@H]1CCCN1C)CO2", "values": [{"measurement": "pKi", "setting": "[1]", "result": 5.03}, {"measurement": "pKi", "setting": "[2]", "result": 5.21}]}, {"smiles": "Oc1ccc2c(c1)O[C@@H]([C@H]1CCCN1)CO2", "values": [{"measurement": "pKi", "setting": "[1]", "result": 4.74}, {"measurement": "pKi", "setting": "[2]", "result": 4.46}]}, {"smiles": "Cc1ccc2c(c1)O[C@@H]([C@@H]1CCCN1C)CO2", "values": [{"measurement": "pKi", "setting": "[1]", "result": 5.24}, {"measurement": "pKi", "setting": "[2]", "result": 4.19}]}, {"smiles": "CN1CCC[C@@H]1[C@@H]1COc2ccc(O)cc2O1", "values": [{"measurement": "pKi", "setting": "[1]", "result": 5.52}, {"measurement": "pKi", "setting": "[2]", "result": 5.89}]}, {"smiles": "CC(=O)c1ccc2c(c1)O[C@@H]([C@@H]1CCCN1C)CO2", "values": [{"measurement": "pKi", "setting": "[1]", "result": 4.93}, {"measurement": "pKi", "setting": "[2]", "result": 4.52}]}, {"smiles": "CN1CCC[C@H]1[C@H]1COc2ccc(Br)cc2O1", "values": [{"measurement": "pKd", "setting": "[1]", "result": 10.44}, {"measurement": "pKi", "setting": "[1]", "result": 5.52}, {"measurement": "pKd", "setting": "[2]", "result": 9.52}, {"measurement": "pKi", "setting": "[2]", "result": 4.66}]}, {"smiles": "CN1CCC[C@H]1[C@H]1COc2ccc(CO)cc2O1", "values": [{"measurement": "pKi", "setting": "[1]", "result": 5.02}, {"measurement": "pKi", "setting": "[2]", "result": 4.92}]}, {"smiles": "CN1CCC[C@H]1[C@@H]1COc2ccc(O)cc2O1", "values": [{"measurement": "pKi", "setting": "[1]", "result": 7.92}, {"measurement": "pKi", "setting": "[2]", "result": 6.37}, {"measurement": "Ratio Ki", "setting": "Rattus norvegicus", "result": 35}, {"measurement": "pKi", "setting": "[6]", "result": 6.51}, {"measurement": "Ratio Ki", "setting": "HEK293", "result": 26}, {"measurement": "pEC50", "setting": "[7]", "result": 7.09}, {"measurement": "Efficacy", "setting": "[8]", "result": 51, "unit": "%"}, {"measurement": "pEC50", "setting": "[9]", "result": 4.75}, {"measurement": "Activity", "setting": "[10]", "result": "inactive"}]}]}
